ChEMBL document CHEMBL1156239, “Synthesis, anticonvulsant and antimicrobial activities of some new 2-acetylnaphthalene derivatives” (Bioorg Med Chem, 2010)
≈ marks a conversion by molar mass, not a printed value. Calls of active or inactive are those of the source. The rule behind the calls is not given here.

Key:
Rattus norvegicus [1] = test: Anticonvulsant activity in ip dosed Sprague-Dawley rat assessed as inhibition of maximal electroshock-induced seizures after 0.5 hrs; format: functional
Rattus norvegicus [2] = test: Anticonvulsant activity in Sprague-Dawley rat assessed as inhibition of maximal electroshock-induced seizures at 30 mg/kg, po after 1 hr; format: functional, organism-based; parameters: dose 30 mg/kg
Summary of the method: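 Male albino Sprague-Dawley rats (105–130 g) given a single oral 30 mg/kg dose suspended in 0.5% methylcellulose; MES (60 Hz, 150 mA, 0.2 s, tetracaine-anesthetized eyes) at 0.25, 0.5, 1, 2 and 4 h; 4 rats per time point; scored protected/tested.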

Mus musculus [3] = test: Neurotoxicity in CF1 mouse assessed as ability to grasp rotarod at 300 mg/kg, ip after 0.5 hrs by rotarod test; format: toxicity, organism-based; parameters: dose 300 mg/kg, route intraperitoneal; details: in vivo
Summary of the method: (§1)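 Male albino CF#1 mice (18–25.5 g) dosed ip with compound suspended in 0.5% methylcellulose, 0.5 h or 4 h before testing; neurotoxicity assessed by rotarod, scored as number toxic/number tested.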

Mus musculus [4] = test: Anticonvulsant activity in ip dosed CF1 mouse assessed as inhibition of ScM-induced seizures after 5 hrs; format: functional
Enterococcus faecalis = test: Antibacterial activity against Enterococcus faecalis ATCC 29212 after 24 hrs by broth microdilution method; format: functional; details: ATCC 29212, 24 h
Summary of the method: (§2)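 Broth microdilution in Mueller Hinton broth; compound stocks in DMSO, diluted into test medium. Plates incubated at 35 °C and read visually after 24 h. MIC taken as lowest concentration preventing visible growth. Ampicillin reference.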

Mus musculus [5] = test: Neurotoxicity in CF1 mouse assessed as hyperactivity at 300 mg/kg, ip after 0.5 hrs by rotarod test; format: toxicity, organism-based; parameters: dose 300 mg/kg, route intraperitoneal; details: in vivo
[6] = Neurotoxicity in ip dosed CF1 mouse after 0.25 hrs by rotarod test; format: toxicity, organism-based; details: in vivo
Summary of the method: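 TD50 was determined at the time of peak effect in male albino animals. Compound was suspended in 0.5% methylcellulose and given ip. Neurotoxicity was read by rotarod in CF#1 mice and by positional sense, gait and stance in Sprague-Dawley rats. Groups of at least 8 received graded doses spanning 0–100% toxicity.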

Rattus norvegicus [7] = test: Neurotoxicity in Sprague-Dawley rat at 30 mg/kg, po after 0.5 hrs by rotarod test; format: toxicity, organism-based; parameters: dose 30 mg/kg, route oral; details: in vivo
Mus musculus [8] = test: Anticonvulsant activity in CF1 mouse assessed as inhibition of maximal electroshock-induced seizures at 100 mg/kg, ip after 0.5 hrs; format: functional, organism-based; parameters: dose 100 mg/kg
Summary of the method: (§3)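 Male albino CF#1 mice (18–25.5 g), compound suspended in 0.5% methylcellulose, given ip 0.5 h or 4 h before test. Eyes treated with 0.5% tetracaine HCl in saline; corneal-type MES at 60 Hz, 50 mA for 0.2 s; protection scored as animals protected/tested.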

Rattus norvegicus [9] = test: Neurotoxicity in Sprague-Dawley rat at 30 mg/kg, ip after 2 hrs by rotarod test; format: toxicity, organism-based; parameters: dose 30 mg/kg, route intraperitoneal; details: in vivo
Escherichia coli = test: Antibacterial activity against Escherichia coli ATCC 25922 after 24 hrs by broth microdilution method; format: functional; details: ATCC 25922, 24 h; summary of the method: as §2
Rattus norvegicus [10] = test: Neurotoxicity in ip dosed Sprague-Dawley rat after 0.5 hrs by rotarod test; format: toxicity, organism-based; details: in vivo
Rattus norvegicus [11] = test: Neurotoxicity in Sprague-Dawley rat at 30 mg/kg, ip after 0.25 hrs by rotarod test; format: toxicity, organism-based; parameters: dose 30 mg/kg, route intraperitoneal; details: in vivo
Staphylococcus aureus = test: Antibacterial activity against Staphylococcus aureus ATCC 25923 after 24 hrs by broth microdilution method; format: functional; details: ATCC 25923, 24 h; summary of the method: as §2
Rattus norvegicus [12] = test: Anticonvulsant activity in Sprague-Dawley rat assessed as time to peak effect for inhibition of maximal electroshock-induced seizures at 30 mg/kg, ip; format: functional; details: route intraperitoneal
Mus musculus [13] = test: Anticonvulsant activity in CF1 mouse assessed as time to peak effect for inhibition of maximal electroshock-induced seizures at 70 mg/kg, ip; format: functional; details: route intraperitoneal
Rattus norvegicus [14] = test: Neurotoxicity in Sprague-Dawley rat at 30 mg/kg, ip after 1 hr by rotarod test; format: toxicity, organism-based; parameters: dose 30 mg/kg, route intraperitoneal; details: in vivo
Mus musculus [15] = test: Anticonvulsant activity in CF1 mouse assessed as time to peak effect for inhibition of maximal electroshock-induced seizures at 70 mg/kg, ip after 4 hrs; format: functional, organism-based; parameters: dose 70 mg/kg
Rattus norvegicus [16] = test: Neurotoxicity in Sprague-Dawley rat at 30 mg/kg, ip after 4 hrs by rotarod test; format: toxicity, organism-based; parameters: dose 30 mg/kg, route intraperitoneal; details: in vivo
Rattus norvegicus [17] = test: Neurotoxicity in Sprague-Dawley rat at 30 mg/kg, po after 2 hrs by rotarod test; format: toxicity, organism-based; parameters: dose 30 mg/kg, route oral; details: in vivo
Mus musculus [18] = test: Neurotoxicity in CF1 mouse at 30 mg/kg, ip after 0.5 hrs by rotarod test; format: toxicity, organism-based; parameters: dose 30 mg/kg, route intraperitoneal; details: in vivo; summary of the method: as §1
Pichia kudriavzevii = test: Antifungal activity against Candida krusei ATCC 6258 after 48 hrs by broth microdilution method; format: functional; details: ATCC 6258, 48 h
Candida parapsilosis = test: Antifungal activity against Candida parapsilosis ATCC 22019 after 48 hrs by broth microdilution method; format: functional; details: Lodderomyces parapsilosis, ATCC 22019, 48 h
Rattus norvegicus [19] = test: Neurotoxicity in Sprague-Dawley rat assessed as time to peak effect at 75 mg/kg, ip by rotarod test; format: toxicity, organism-based; parameters: dose 75 mg/kg, route intraperitoneal; details: in vivo
Pseudomonas aeruginosa = test: Antibacterial activity against Pseudomonas aeruginosa ATCC 27853 after 24 hrs by broth microdilution method; format: functional; details: ATCC 27853, 24 h; summary of the method: as §2
Rattus norvegicus [20] = test: Anticonvulsant activity in Sprague-Dawley rat assessed as inhibition of maximal electroshock-induced seizures at 30 mg/kg, ip; format: functional, organism-based; parameters: dose 30 mg/kg
Rattus norvegicus [21] = test: Neurotoxicity in Sprague-Dawley rat at 30 mg/kg, ip after 0.5 hrs by rotarod test; format: toxicity, organism-based; parameters: dose 30 mg/kg, route intraperitoneal; details: in vivo
Mus musculus [22] = test: Anticonvulsant activity in CF1 mouse assessed as inhibition of maximal electroshock-induced seizures at 300 mg/kg, ip after 4 hrs; format: functional, organism-based; parameters: dose 300 mg/kg; summary of the method: as §3
Mus musculus [23] = test: Anticonvulsant activity in CF1 mouse assessed as time to peak effect for inhibition of maximal electroshock-induced seizures at 23 mg/kg, ip after 1 hr; format: functional, organism-based; parameters: dose 23 mg/kg
Mus musculus [24] = test: Anticonvulsant activity in CF1 mouse assessed as inhibition of maximal electroshock-induced seizures at 300 mg/kg, ip after 0.5 hrs; format: functional, organism-based; parameters: dose 300 mg/kg; summary of the method: as §3
Rattus norvegicus [25] = test: Neurotoxicity in Sprague-Dawley rat assessed as time to peak effect at 10 to 30 mg/kg, ip after 0.25 to 4 hrs by rotarod test; format: toxicity, organism-based; parameters: route intraperitoneal; details: in vivo
Rattus norvegicus [26] = test: Neurotoxicity in Sprague-Dawley rat at 30 mg/kg, po after 1 hr by rotarod test; format: toxicity, organism-based; parameters: dose 30 mg/kg, route oral; details: in vivo
Mus musculus [27] = test: Neurotoxicity in CF1 mouse at 100 mg/kg, ip after 4 hrs by rotarod test; format: toxicity, organism-based; parameters: dose 100 mg/kg, route intraperitoneal; details: in vivo; summary of the method: as §1
Rattus norvegicus [28] = test: Neurotoxicity in Sprague-Dawley rat at 30 mg/kg, po after 0.25 hrs by rotarod test; format: toxicity, organism-based; parameters: dose 30 mg/kg, route oral; details: in vivo
Mus musculus [29] = test: Neurotoxicity in CF1 mouse assessed as time to peak effect for ability to grasp rotarod at 150 mg/kg, ip by rotarod test; format: toxicity, organism-based; parameters: dose 150 mg/kg, route intraperitoneal; details: in vivo
Rattus norvegicus [30] = test: Neurotoxicity in Sprague-Dawley rat assessed as time to peak effect at 50 mg/kg, ip after 2 to 6 hrs by rotarod test; format: toxicity, organism-based; parameters: dose 50 mg/kg, route intraperitoneal; details: in vivo
Rattus norvegicus [31] = test: Anticonvulsant activity in rat assessed as inhibition of hippocampal kindle-stimulated seizures at 300 mg/kg, ip; format: functional, organism-based; parameters: dose 300 mg/kg; details: Hippocampus
Summary of the method: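 Hippocampal kindled rat model; single animal given 300 mg/kg ip.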

In the case of `CC(C)CC(=O)OC(Cn1ccnc1)c1ccc2ccccc2c1` (configuration not stated), the ED50 (Rattus norvegicus [1]) is reported as 20.4 mg/kg, the inhibition (Rattus norvegicus [2]) is reported as “inactive” and the Activity (Mus musculus [3]) is reported as “Toxic”. For the same molecule, the ED50 (Mus musculus [4]) was over 138 mg/kg, the MIC (Enterococcus faecalis) was 64 µg/mL (≈ 199 µM) and the Activity (Mus musculus [5]) was “Toxic”. The TD50 at 0.25 h [6] was 124 mg/kg, the Activity (Rattus norvegicus [7]) was “Non-toxic” and the inhibition (Mus musculus [8]) was “Active”. The Activity (Rattus norvegicus [9]) was “Non-toxic”, the MIC (Escherichia coli) was over 1020 µg/mL and the ED50 (Rattus norvegicus [10]) was 56.36 mg/kg. The Activity (Rattus norvegicus [11]) was “Non-toxic”, the MIC (Staphylococcus aureus) was 8 µg/mL (≈ 24.8 µM) and the Time (Rattus norvegicus [12]) was 0.5 h. For the same molecule, the Time (Mus musculus [13]) was 0.5 h, the Activity (Rattus norvegicus [14]) was “Non-toxic” and the Activity (Mus musculus [15]) was “inactive”. For the same molecule, the Activity (Rattus norvegicus [16]) was “Non-toxic”, the Activity (Rattus norvegicus [17]) was “Non-toxic” and the Activity (Mus musculus [18]) was “Non-toxic”. For the same molecule, the MIC (Pichia kudriavzevii) was 128 µg/mL (≈ 397 µM), the MIC (Candida parapsilosis) was 64 µg/mL (≈ 199 µM) and the Time (Rattus norvegicus [19]) was 0.5 h. The MIC (Pseudomonas aeruginosa) was over 1020 µg/mL, the inhibition (Rattus norvegicus [20]) was “Active” and the Activity (Rattus norvegicus [21]) was “Non-toxic”. For the same molecule, the inhibition (Mus musculus [22]) was “Active”, the Activity (Mus musculus [23]) was “inactive” and the inhibition (Mus musculus [24]) was “Active”. The Activity (Rattus norvegicus [25]) was “Non-toxic”, the Activity (Rattus norvegicus [26]) was “Non-toxic” and the Activity (Mus musculus [27]) was “Non-toxic”. The Activity (Rattus norvegicus [28]) was “Non-toxic”, the Time (Mus musculus [29]) was 0.25 h and the Activity (Rattus norvegicus [30]) was “Non-toxic”. The inhibition (Rattus norvegicus [31]) was “inactive”.
